Kir21 inh: inhibitors of mouse Kir2.1 inward-rectifier potassium channel | P35561 | HEK293-Kir2.1, FluxOR thallium flux fluorescence; active compounds read low | B-score at 10 µM | hit rate 0.85% among 310,000 | AID 1672;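 active = fluorescence ratio B-score at or below minus 3 SD of library scores, with starting-brightness B-score within 2 SD, cut at about -4.2 in these data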;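 also: channel flux triggered by added potassium and thallium sulfate stimulus; B-score of peak minus minimum fluorescence over baseline after thallium stimulus; more negative B-score means stronger Kir2.1 block with less thallium influx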
KCNQ1 inh: human KCNQ1 channel inhibition; P51787; CHO-K1 KCNQ1, FluxOR thallium flux fluorescence; active compounds read high; B-score at 10 µM; hit rate 1.3% among 310,000;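 active = compounds whose thallium flux B-score, printed positive for inhibition, exceeds three library SD while starting fluorescence stays within three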;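 also: channel opened by potassium depolarization with thallium stimulus after 20 min compound exposure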
Target sequence (P51787 whole entry, looked up): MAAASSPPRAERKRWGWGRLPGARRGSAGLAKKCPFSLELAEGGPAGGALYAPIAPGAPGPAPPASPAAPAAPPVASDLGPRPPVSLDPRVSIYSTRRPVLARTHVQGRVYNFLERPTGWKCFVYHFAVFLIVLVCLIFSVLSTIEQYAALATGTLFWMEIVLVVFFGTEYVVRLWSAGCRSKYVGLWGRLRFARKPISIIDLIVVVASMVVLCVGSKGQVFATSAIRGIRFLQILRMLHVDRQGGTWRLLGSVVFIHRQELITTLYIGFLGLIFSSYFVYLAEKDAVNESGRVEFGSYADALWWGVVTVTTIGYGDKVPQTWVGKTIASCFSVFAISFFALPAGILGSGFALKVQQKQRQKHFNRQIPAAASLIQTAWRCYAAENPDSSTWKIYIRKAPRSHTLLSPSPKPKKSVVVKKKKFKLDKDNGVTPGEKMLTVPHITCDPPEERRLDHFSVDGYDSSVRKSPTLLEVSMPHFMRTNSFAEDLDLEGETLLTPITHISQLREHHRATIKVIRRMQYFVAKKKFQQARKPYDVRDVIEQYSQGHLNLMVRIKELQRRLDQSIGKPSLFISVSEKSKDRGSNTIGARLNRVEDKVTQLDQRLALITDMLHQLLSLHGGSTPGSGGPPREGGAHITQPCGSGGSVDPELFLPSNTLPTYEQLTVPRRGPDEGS
KCNQ1 act: potentiators or activators of human KCNQ1 potassium channel; hit rate 0.35% among 310,000; B-score at 10 µM; CHO-K1 KCNQ1, thallium flux FluxOR fluorescence; active compounds read high; AID 2648; P51787;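 active = fluorescence ratio B-score, a plate-corrected score, at least three library SD, with initial intensity B-score within 5 SD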
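System: CHO-K1 cells stably expressing KCNQ1 / Medium: assay buffer for compound exposure, DMSO matched across wells / Reagent: thallium- and potassium-containing depolarizing buffer / Compound: one concentration, matched DMSO / Incubation: 20 min compound pretreatment at room temperature / Measured by: kinetic FluxOR fluorescence, 10 s baseline plus 110 s post-stimulus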
KCNK3 inh: human KCNK3 channel inhibition, primary screen. O14649. CHO-KCNK3 thallium flux, FluxOR fluorescence; active compounds read low. B-score at 10 µM. hit rate 0.84% among 340,000;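 active = B-score under library mean minus 4 SD, starting fluorescence ratio at most library mean plus 5 SD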;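 also: more negative B-score means stronger inhibition of thallium flux through KCNK3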
hERG protect: compounds protecting human hERG from proarrhythmic drug block; AID 1511; hit rate 0.51% among 310,000; CHO-hERG, FluxOR thallium flux, dofetilide IC70 present; activation (rescue from dofetilide block), less the hit threshold, % at 10 µM;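 active = activation above the mean of controls blocked by dofetilide plus 5 SD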;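 also: thallium influx through hERG after potassium depolarization seen as dye fluorescence rise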
KCNK9 inh: inhibitors of human KCNK9 two-pore domain potassium channel; Q9NPC2; HEK293 KCNK9, FluxOR thallium flux fluorescence; active compounds read low; B-score at 10 µM; hit rate 1.2% among 310,000; AID 488922;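 active = ratio B-score over 3 SD below the library mean, with starting fluorescence within 5 SD of its mean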;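 also: negative B-score means less thallium flux so channel inhibition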
* = called active by the depositor; i = inactive; · = not tested or not shown; ! = not active in a repeat. Hits are enriched below; roughly 3.8% of the tested compounds scored in any of these assays.

SMILES	Kir21 inh	KCNQ1 inh	KCNQ1 act	KCNK3 inh	hERG protect	KCNK9 inh
COc1ccc(S(=O)(=O)Nc2nc3ccccc3s2)cc1OC	-1	i	i	i	4.7*	i
OCCOCCN1CCN(C2=Nc3ccccc3Sc3ccccc32)CC1	-0.6	i	i	i	·	i
CN(c1ccc(C(=O)N2CCCCCC2)cc1)S(=O)(=O)c1ccc(Cl)cc1	-1.3	i	i	i	-7	i
Cc1nn(-c2ccccc2)c(N)c1N=Nc1ccc(Cl)cc1	1.2	i	i	i	-11	i
COc1cc(NC(=S)N2CCC(C(N)=O)CC2)c(OC)cc1Cl	0.14	i	i	i	-10	i
COCCCNC(=O)/C=C1\Sc2ccccc2N(Cc2ccccc2F)C1=O	0.12	i	i	i	-14	i
NC(N)=N/N=C/c1ccc(OCc2ccccc2)c(OCc2ccccc2)c1	0	6*	i	i	-18	i
COc1ccc(N2CCN(C(=O)c3cc(=O)c4ccc(C)cc4o3)CC2)cc1	0.38	i	i	i	-2	i
CCOC(=O)c1sc2nc(CC(=O)OC)nc(NCCN(CC)CC)c2c1C	0.76	i	i	i	-7	i
C=CCn1c(O)c(N=NC(=O)c2cccnc2)c2cc(Br)ccc21	-0.03	i	i	i	-8	i
Cc1ccc(NC(=S)NCC(C)CSc2ccc(Cl)cc2)cc1 (configuration not stated)	1.6	8*	i	i	-10	i
Oc1c(N=NC(=S)Nc2ccccc2F)c2ccccc2n1Cc1cccc(Cl)c1	0.33	i	i	i	16*	i
COCCNC(=O)c1onc(CSc2cc(C)ccc2C)c1C(=O)O	0	i	i	i	-7	i
O=C(NC(=S)Nc1ccc(Br)cn1)c1cccs1	0.18	i	13*	i	4	i
CC(Oc1ccc(C(=O)c2ccc(F)cc2)cc1)C(=O)N1CCOCC1 (configuration not stated)	1.1	i	i	i	-11	i
Brc1ccc2c(c1)OCCOCCOc1cc(Br)ccc1OCCOCCOCCO2	-2	6*	i	i	-22	-7.7*
CN(C)CCCN1c2ccccc2Sc2ccc(Cl)cc21	-7.9*	i	i	i	-9	i
NS(=O)(=O)c1ccc(N/C=C\C(=O)c2cccc3ccccc23)cc1	-0.04	i	i	i	-5	i
COc1ccc(C)cc1NC(=O)CCS(=O)(=O)c1ccc2c(c1)oc(=O)n2C	0.17	i	i	i	-7	i
N#CC(C#N)=C1C=CC=CN1/C(=C\c1ccccc1)C(=O)c1cccs1	-5*	i	i	i	-25	i
COC(=O)Cc1c[nH]c2cccc(OCC(O)CN(Cc3ccc([N+](=O)[O-])cc3)C(C)(C)C)c12 (configuration not stated)	-1.4	i	i	i	-11	-7.8*
Cc1ccc2cc(CN(CCc3ccccc3)C(=S)NCCCN(C)C)c(=O)[nH]c2c1	-1	i	i	i	-11	i
O=C(Cc1cc(=O)[nH][nH]1)N/N=C/c1c(Cl)cccc1Cl	-4.3*!	i	i	i	-2	i
O=C(Nc1csnn1)c1csnn1	-0.27	i	i	i	-8	i
CCOC(=O)c1sc2nccc(N(C)C)c2c1N=CNOCc1ccccc1	·	·	·	i	·	·
SMILES	Kir21 inh	KCNQ1 inh	KCNQ1 act	KCNK3 inh	hERG protect	KCNK9 inh
CCOC(=O)N/N=C/c1c(C)nn(-c2ccccc2Cl)c1Cl	1.2	i	i	i	1	-8.1*
OCC1(CCc2ccccc2)CCN(Cc2cc(Cl)ccc2O)CC1	-4.8*	i	i	i	-14	i
c1cnc2nc(CSc3ncn[nH]3)cn2c1	-3.6	i	i	i	-17	i
Cc1ccc(C)c(C2=CSC3=NS(=O)(=O)CCN23)c1	-0.26	i	i	i	-17	i
COc1ccc(N2C(=O)CC(Sc3nc4c(cc3C#N)CCC4)C2=O)cc1 (configuration not stated)	0.05	i	i	i	-12	i
CCCCN(CCCC)C(=O)c1cc(Cl)ccc1[N+](=O)[O-]	-7*	i	i	i	-11	i
CCOc1cc2c(cc1OCC)CN(CC(=O)Nc1ccccc1C(=O)NC1CC1)CC2	·	·	·	i	·	·
OCCN1CCN(CC/C=C2/c3ccccc3Sc3ccc(Cl)cc32)CC1	·	·	·	i	·	·
COC(=O)c1ccccc1C(=O)N1CCCC(CCC(=O)NCc2ccc(F)c(F)c2)C1 (configuration not stated)	-0.45	i	i	i	-1	i
C=CCN1C=CC(=C/C=C(/C#N)C(=O)OCC)C=C1	-9.3	11*	i	i	-23	i
O=C1Cc2ccccc2Sc2c(OCCN3CCCCC3)cccc21	-7.7*	i	i	i	-17	i
O=C(O)CCSCC(=O)Nc1c(C(=O)C2CC2)oc2ccccc12	-0.62	i	i	i	-8	i
CCOC(=O)c1ccc(N=c2sc(C(=O)OC)cc(=O)n2-c2ccc(C(=O)OCC)cc2)cc1	0.04	6*	i	i	-10	i
C[C@H](N)c1nnc(SCc2c(Cl)cccc2Cl)o1	0.35	i	i	i	-19	i
CNC(=S)Nc1cccc([N+](=O)[O-])c1	0.52	i	i	i	-6	i
CN1CCN(CCCNC(=O)c2ccc(/C=C3\Sc4ccccc4N(Cc4ccc(F)cc4)C3=O)cc2)CC1	-0.43	6*	i	i	-42	i
CCn1c(SCC(=O)N/N=C/c2cccs2)nc2ccccc21	-4.8*	i	i	i	-10	i
Oc1c(N=NC(=S)Nc2ccccc2F)c2ccccc2n1Cc1ccc(F)cc1	1.9	i	15*	i	55*	i
COc1ccc(/C=N/NC(=S)SC)cc1OC	0.11	i	i	i	-15	i
Cc1ccc(-c2csc(/C(C#N)=C(\O)CCl)n2)cc1	1.7	6*	i	i	-20	i
O=C(CCN1C(=O)c2ccccc2S1(=O)=O)Nc1ccc(Cl)cc1	0.26	i	i	i	-3	i
COc1ccc(C(=O)OC(COc2ccccc2)Cn2ccnc2)cc1 (configuration not stated)	-7*	i	i	i	-7	i
CN1CCN(c2ccc(NC(=O)CSc3nnnn3-c3ccccc3F)cc2)CC1	-0.09	i	i	i	-5	i
Cc1c(-c2ccn[nH]2)cc(NC(=O)c2ccc(Cl)cc2)c(=O)n1N	-0.25	i	i	i	5.0*	i

Screening data: PubChem, Johns Hopkins Ion Channel Center
